Legend:
Format in all cases: functional
Enterococcus [1] = test: Bactericidal activity against vancomycin-resistant Enterococcus 49 preincubated for 1 min before addition of growth medium measured after 40 to 48 hrs
Summary of the method: (§1)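 Read-out is the minimal bactericidal concentration (MBC), taken after 1, 3 and 5 min contact of compound with the test organism.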

Staphylococcus aureus [2] = test: Bactericidal activity against methicillin-resistant Staphylococcus aureus KM 97-108 preincubated for 1 min before addition of growth medium measured after 40 to 48 hrs; summary of the method: as §1
Pseudomonas aeruginosa [3] = test: Bactericidal activity against Pseudomonas aeruginosa PAO1 preincubated for 3 mins before addition of growth medium measured after 40 to 48 hrs
Staphylococcus aureus [4] = test: Bactericidal activity against Staphylococcus aureus 209PJC preincubated for 3 mins before addition of growth medium measured after 40 to 48 hrs
Staphylococcus aureus [5] = test: Bactericidal activity against methicillin-resistant Staphylococcus aureus KM 97-108 preincubated for 5 mins before addition of growth medium measured after 40 to 48 hrs; summary of the method: as §1
Staphylococcus aureus [6] = test: Bactericidal activity against Staphylococcus aureus 209PJC preincubated for 5 mins before addition of growth medium measured after 40 to 48 hrs
Pseudomonas aeruginosa [7] = test: Bactericidal activity against Pseudomonas aeruginosa 12 preincubated for 3 mins before addition of growth medium measured after 40 to 48 hrs
Staphylococcus aureus [8] = test: Antibacterial activity against methicillin-resistant Staphylococcus aureus 97-115 after 24 hrs
Summary of the method: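 Read-out is the minimal inhibitory concentration (MIC), taken after 24 h incubation with the test organism.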

Staphylococcus aureus [9] = test: Bactericidal activity against methicillin-resistant Staphylococcus aureus KM 97-108 preincubated for 3 mins before addition of growth medium measured after 40 to 48 hrs; summary of the method: as §1
Pseudomonas aeruginosa [10] = test: Bactericidal activity against Pseudomonas aeruginosa PAO1 preincubated for 1 min before addition of growth medium measured after 40 to 48 hrs
Escherichia coli [11] = test: Antibacterial activity against Escherichia coli NIHJ JC-2 after 24 hrs
Summary of the method: (§2)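 Value is the minimal inhibitory concentration (MIC) against the test organism, read after 24 h of incubation.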

Staphylococcus aureus [12] = test: Bactericidal activity against Staphylococcus aureus 209PJC preincubated for 1 min before addition of growth medium measured after 40 to 48 hrs
Escherichia coli [13] = test: Bactericidal activity against Escherichia coli NIHJ JC-2 preincubated for 5 mins before addition of growth medium measured after 40 to 48 hrs
Pseudomonas aeruginosa [14] = test: Bactericidal activity against Pseudomonas aeruginosa PAO1 preincubated for 5 mins before addition of growth medium measured after 40 to 48 hrs
Enterococcus [15] = test: Bactericidal activity against vancomycin-resistant Enterococcus 49 preincubated for 5 mins before addition of growth medium measured after 40 to 48 hrs; summary of the method: as §1
Staphylococcus aureus [16] = test: Bactericidal activity against methicillin-resistant Staphylococcus aureus 97-115 preincubated for 1 min before addition of growth medium measured after 40 to 48 hrs; summary of the method: as §1
Staphylococcus aureus [17] = test: Bactericidal activity against methicillin-resistant Staphylococcus aureus 97-53 preincubated for 5 mins before addition of growth medium measured after 40 to 48 hrs; summary of the method: as §1
Staphylococcus aureus [18] = test: Bactericidal activity against methicillin-resistant Staphylococcus aureus 97-115 preincubated for 5 mins before addition of growth medium measured after 40 to 48 hrs; summary of the method: as §1
Pseudomonas aeruginosa [19] = test: Antibacterial activity against Pseudomonas aeruginosa PAO1; summary of the method: as §2
Escherichia coli [20] = test: Bactericidal activity against Escherichia coli NIHJ JC-2 preincubated for 1 min before addition of growth medium measured after 40 to 48 hrs
Staphylococcus aureus [21] = test: Bactericidal activity against methicillin-resistant Staphylococcus aureus 97-53 preincubated for 3 mins before addition of growth medium measured after 40 to 48 hrs; summary of the method: as §1
Staphylococcus aureus [22] = test: Bactericidal activity against methicillin-resistant Staphylococcus aureus 97-53 preincubated for 1 min before addition of growth medium measured after 40 to 48 hrs; summary of the method: as §1
Staphylococcus aureus [23] = test: Bactericidal activity against methicillin-resistant Staphylococcus aureus 97-115 preincubated for 3 mins before addition of growth medium measured after 40 to 48 hrs; summary of the method: as §1
Enterococcus [24] = test: Bactericidal activity against vancomycin-resistant Enterococcus 49 preincubated for 3 mins before addition of growth medium measured after 40 to 48 hrs; summary of the method: as §1
Pseudomonas aeruginosa [25] = test: Bactericidal activity against Pseudomonas aeruginosa 12 preincubated for 5 mins before addition of growth medium measured after 40 to 48 hrs
Escherichia coli [26] = test: Bactericidal activity against Escherichia coli NIHJ JC-2 preincubated for 3 mins before addition of growth medium measured after 40 to 48 hrs
Staphylococcus aureus [27] = test: Antibacterial activity against Staphylococcus aureus 209PJC after 24 hrs; summary of the method: as §2
Pseudomonas aeruginosa [28] = test: Bactericidal activity against Pseudomonas aeruginosa 12 preincubated for 1 min before addition of growth medium measured after 40 to 48 hrs

SMILES	MBC (Enterococcus [1]) [µg/mL]	MBC (Staphylococcus aureus [2]) [µg/mL]	MBC (Pseudomonas aeruginosa [3]) [µg/mL]	MBC (Staphylococcus aureus [4]) [µg/mL]	MBC (Staphylococcus aureus [5]) [µg/mL]	MBC (Staphylococcus aureus [6]) [µg/mL]	MBC (Pseudomonas aeruginosa [7]) [µg/mL]	MIC (Staphylococcus aureus [8]) [µg/mL]	MBC (Staphylococcus aureus [9]) [µg/mL]	MBC (Pseudomonas aeruginosa [10]) [µg/mL]	MIC (Escherichia coli [11]) [µg/mL]	MBC (Staphylococcus aureus [12]) [µg/mL]	MBC (Escherichia coli [13]) [µg/mL]	MBC (Pseudomonas aeruginosa [14]) [µg/mL]	MBC (Enterococcus [15]) [µg/mL]	MBC (Staphylococcus aureus [16]) [µg/mL]	MBC (Staphylococcus aureus [17]) [µg/mL]	MBC (Staphylococcus aureus [18]) [µg/mL]	MIC (Pseudomonas aeruginosa [19]) [µg/mL]	MBC (Escherichia coli [20]) [µg/mL]	further results
CC(=O)O.CCCCCCCCNC1=NC(C)(C)NC(NCc2ccc(C)cc2)=N1	25	50	6.3	3.1	25	3.1	6.3	0.4	50	12.5	12.5	6.3	6.3	3.1	12.5	25	25	12.5	12.5	12.5	MBC (Staphylococcus aureus [21]): 50 µg/mL; MBC (Staphylococcus aureus [22]): 50 µg/mL; MBC (Staphylococcus aureus [23]): 25 µg/mL; MBC (Enterococcus [24]): 25 µg/mL; MBC (Pseudomonas aeruginosa [25]): 3.1 µg/mL; MBC (Escherichia coli [26]): 6.3 µg/mL; MIC (Staphylococcus aureus [27]): 0.4 µg/mL; MBC (Pseudomonas aeruginosa [28]): 6.3 µg/mL
CC(=O)O.CCCCCCCCNC1=NC(C)(C)NC(NCCCCCC)=N1	25	50	3.1	6.3	25	6.3	3.1	0.8	25	6.3	12.5	12.5	6.3	1.6	12.5	12.5	25	6.3	50	12.5	MBC (Staphylococcus aureus [21]): 25 µg/mL; MBC (Staphylococcus aureus [22]): 50 µg/mL; MBC (Staphylococcus aureus [23]): 6.3 µg/mL; MBC (Enterococcus [24]): 25 µg/mL; MBC (Pseudomonas aeruginosa [25]): 1.6 µg/mL; MBC (Escherichia coli [26]): 6.3 µg/mL; MIC (Staphylococcus aureus [27]): 0.8 µg/mL; MBC (Pseudomonas aeruginosa [28]): 3.1 µg/mL
N=C(NCCCCCCNC(=N)NC(=N)Nc1ccc(Cl)cc1)NC(=N)Nc1ccc(Cl)cc1.O=C(O)[C@H](O)[C@@H](O)[C@H](O)[C@H](O)CO	> 1000	500	> 500	62.5	500	62.5	31.3	3.1	500	> 500	1.6	62.5	15.6	> 500	> 1000	1000	250	125	50	62.5	MBC (Staphylococcus aureus [21]): 250 µg/mL; MBC (Staphylococcus aureus [22]): 500 µg/mL; MBC (Staphylococcus aureus [23]): 250 µg/mL; MBC (Enterococcus [24]): > 1000 µg/mL; MBC (Pseudomonas aeruginosa [25]): 31.3 µg/mL; MBC (Escherichia coli [26]): 31.3 µg/mL; MIC (Staphylococcus aureus [27]): 0.2 µg/mL; MBC (Pseudomonas aeruginosa [28]): 125 µg/mL
